Hits are enriched below; roughly 2.6% of the tested compounds scored in any of these assays.
TNAP act hi DEA – TNAP activators at high phosphate acceptor level, primary screen, biochemical, luminescence, uHTS; activation factor at 20 µM; purified TNAP, CDP-star luminescence, 1 M DEA, 30 min; hits give high values; 0 = EDTA background, 1 = DMSO-only activity; 200,000 tested, under 10 active;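 active = activation factor at least 2 at 20 µM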
Target sequence (P05186 whole entry, looked up): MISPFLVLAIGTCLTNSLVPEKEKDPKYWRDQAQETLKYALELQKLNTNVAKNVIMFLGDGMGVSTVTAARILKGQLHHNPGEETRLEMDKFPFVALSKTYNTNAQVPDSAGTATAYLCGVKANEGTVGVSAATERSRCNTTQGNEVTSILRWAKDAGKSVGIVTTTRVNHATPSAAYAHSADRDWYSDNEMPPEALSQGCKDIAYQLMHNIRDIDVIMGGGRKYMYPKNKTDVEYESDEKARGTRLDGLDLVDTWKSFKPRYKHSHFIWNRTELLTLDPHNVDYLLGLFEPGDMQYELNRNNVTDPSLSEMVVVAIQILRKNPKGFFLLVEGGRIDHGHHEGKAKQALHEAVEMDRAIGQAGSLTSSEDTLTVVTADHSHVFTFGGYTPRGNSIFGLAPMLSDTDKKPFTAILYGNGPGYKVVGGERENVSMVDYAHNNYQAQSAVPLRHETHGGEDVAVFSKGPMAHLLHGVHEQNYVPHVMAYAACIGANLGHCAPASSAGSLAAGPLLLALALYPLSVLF
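Test system – human TNAP · Doses – 20 µM single point · Incubation – 30 min, room temperature · Signal – luminescent substrate turnover signal · Read-out basis – activation factor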
Arbovirus anti – antivirals against arbovirus infection, primary screen, cell-based, full library, 10K replicate subset; actives 0.37% (n = 200,000); arbovirus infection cell-based antiviral screen; inhibition, % at 10 µM; in the data active = inhibition above about 30%
TNAP inh hiacc – human TNAP enzyme inhibitors, primary screen, biochemical, luminescent, high phosphate acceptor level, uHTS; inhibition, % at 20 µM; purified TNAP, CDP-star luminescence, 1 M DEA; actives 0.03% (n = 200,000); Alkaline phosphatase, tissue-nonspecific isozyme (Homo sapiens), P05186;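 active = over 50% inhibition of tissue-nonspecific alkaline phosphatase at 20 µM in the single-dose screen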
WT yeast gro inh – growth inhibition of WT strain, primary screen, mitochondrial fusion inhibitor project, WT and mutant strains, chemical genetic | mitochondrial fusion phenotypic screen | inhibition, % at 10 µM | actives 2.1% (n = 190,000) | AID 1362, 2008; in the data active = inhibition above about 58%; tested in S. cerevisiae
TNAP inh no acc – human TNAP enzyme inhibitors, primary screen, biochemical, luminescent, no phosphate acceptor, uHTS | Alkaline phosphatase, tissue-nonspecific isozyme (Homo sapiens), P05186 | purified TNAP, CDP-star luminescence, 30 min | inhibition, % at 20 µM | actives 0.26% (n = 200,000);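 active = tissue-nonspecific alkaline phosphatase inhibition above about 50% at 20 µM in the single-dose screen, limit read from the data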
Hits are given with their value; n = inactive; x = not tested or not shown.

SMILES | TNAP act hi DEA | Arbovirus anti | TNAP inh hiacc | WT yeast gro inh | TNAP inh no acc
NCCOc1ccc(C23CC4CC(CC(C4)C2)C3)cc1 | n | n | n | 97 | n
CCCCc1ccc(-c2nc(NC(=O)C3C4CCC(O4)C3C(=O)O)sc2C)cc1 (stereo not given) | n | n | n | 88.2 | n
CCC(C)(C)c1ccc(OCCCC[n+]2cccc(C)c2)c(C(C)(C)CC)c1 | n | n | n | 98 | n
Cc1ccc2nsnc2c1S(=O)(=O)NCCc1c(C)[nH]c2ccc(F)cc12 | n | n | n | n | n
COc1cc(/C=C(\C#N)c2nc3ccccc3s2)cc([N+](=O)[O-])c1O | n | 36 | n | 67 | n
COC(=O)Cc1ccc(NC(=S)N2CCN(c3cc(Cl)ccc3C)CC2)cc1 | n | n | n | n | n
Cc1c(NC(=O)c2ccc(C(C)(C)C)cc2)cccc1[N+](=O)[O-] | n | n | n | n | n
CCCC(=O)NC(=S)Nc1ccc(S(=O)(=O)Nc2ccc(OCC)cc2)cc1 | n | n | n | n | n
CCC(=O)n1nc(-c2ccc(OC)cc2)nc1SC | n | n | n | n | 54.0
Cc1ccc(-c2cc(C(=O)O)n[nH]2)s1 | n | n | n | n | 77.2
C=CCC1(C#N)C(SC)=NC2=C(C(=O)CC(C)(C)C2)C1c1ccc(Br)cc1 (stereo not given) | n | n | n | 73.8 | n
Cc1cc(NC(=O)c2ccccc2-c2ccccc2)ccc1Br | n | n | n | 72 | n
CCc1ccccc1NC(=O)CSc1nc(-c2ccccc2)nn1C(=O)c1cccc([N+](=O)[O-])c1 | n | n | n | n | n
COc1ccc(Nc2nc(-c3cccs3)nc3ccccc23)cc1 | n | n | n | n | n
Cc1ccc(/C(N)=N/OC(=O)C23CC4CC(CC(C4)C2)C3)cc1 | n | n | n | n | n
Cc1ccc(NC(=S)N/N=C/c2c(C)[nH]c3ccccc23)cc1 | n | n | n | 96 | n
N/C(=N\N=C\c1cccs1)SC1CC(=O)N(c2ccc(Br)cc2)C1=O (stereo not given) | n | n | n | n | n
COc1ccc(S(=O)(=O)N/N=C(/C)c2cccc(NC(=O)c3ccccc3Cl)c2)cc1 | n | 37 | n | n | n
c1ccc2c(c1)ncn2CCCOc1ccc2c(c1)CCC2 | n | n | n | 65.3 | n
Cc1ccc(C(C)C)c(OCc2nn(CC(=O)c3ccc(OC(F)F)cc3)c3[n+]2CCCCC3)c1 | n | n | n | n | n
C#CCOC(=O)C(NC(=O)c1ccccc1)=C1CCCCC1 | n | n | n | n | n
c1ccc(-c2csc(N3CCCCCC3)n2)cc1 | n | n | n | n | n
Cc1ccc(NC(=O)C(Nc2cccc(C)c2)c2ccccc2)cc1 (stereo not given) | n | n | n | 70 | n
Cc1ccsc1/C=N/NC(=S)NCCc1ccccc1 | n | n | n | 69 | n
Cc1cc(C)c(NC(=O)COC(=O)/C=C/c2cccs2)c(C)c1 | n | n | n | n | n
SMILES | TNAP act hi DEA | Arbovirus anti | TNAP inh hiacc | WT yeast gro inh | TNAP inh no acc
COc1cccc2c1C(=O)c1c(O)c3c(c(O)c1C2=O)C[C@@](O)(C(=O)CO)C[C@@H]3O[C@H]1C[C@H](N)[C@H](O)[C@H](C)O1 | n | n | n | 59 | n
CS(=O)(=O)N1CCN=C1SCc1ccc([N+](=O)[O-])cc1 | n | n | n | n | n
Cn1c(C(=O)OCC(=O)NCc2ccco2)cc2sccc21 | n | n | n | n | n
Cc1ccc(-n2ncc3c2ncn2c(-c4ccncc4)nnc32)cc1 | n | x | n | x | 54
Clc1cccc(Nc2ncnc3ccc(Br)cc23)c1 | n | n | n | 73 | n
Cc1ccc(-n2c(C)cc(C)c(C#N)c2=O)cc1 | n | n | n | n | n
CCOc1cccc(OCCCNCCCOC)c1 | n | n | n | 60.4 | n
CC(C)CN(C(=O)c1cc2ccccc2o1)c1c(N)n(CC(C)C)c(=O)[nH]c1=O | n | n | n | n | n
COc1ccc2c(c1)CCc1c(C(=O)N3CC4(C)CC3CC(C)(C)C4)noc1-2 (stereo not given) | n | n | n | 73 | n
CCC(OC(=O)c1cc2sccc2n1C)C(=O)NCc1ccco1 (stereo not given) | n | n | n | 75 | n
O=C(O)c1cc(-c2ccco2)[nH]n1 | n | n | n | n | 51.2
CC1CCN(C(=S)c2cn(Cc3ccccc3F)c3ccccc23)CC1 | n | n | n | 74 | n
N#C/C(=C\c1ccc(O)c([N+](=O)[O-])c1)c1nc2ccccc2s1 | n | 46 | n | n | n
COC(=O)/C(=C/c1c[nH]c2ccccc12)[N+](=O)[O-] | n | n | n | n | n
Cc1ccc(NCC(=O)Nc2ccc(Br)cc2)cc1F | n | n | n | n | n
NC(=S)N=Nc1c(O)[nH]c2ccccc12 | n | n | n | n | 65
COc1ccc(NC(=O)C2CC(=O)N=C(N)S2)cc1 (stereo not given) | n | n | n | n | n
O=C(O)/C(=C\c1cccs1)c1ccccc1 | n | n | n | n | n
N#Cc1sc2nc(-c3cccs3)cc(-c3ccc(F)cc3)c2c1N | n | 37 | n | n | n
CC(=O)CCn1cnc([N+](=O)[O-])n1 | n | n | n | n | n
CC1=C/C(=N\Nc2ccccc2[N+](=O)[O-])CC(C)(C)C1 | n | n | n | 64 | n
CCOc1ccc(NC(=O)C(C)Oc2ccccc2C(=O)Nc2ccc(C)c(Cl)c2)cc1 (stereo not given) | n | n | n | n | n
O=C(/C(=C/c1ccccc1)c1ccccc1)N1CCCCC1 | n | n | n | n | n
Clc1ccc(CNc2nc(CN3CCOCC3)nc3scc(-c4ccccc4)c23)cc1 | n | n | n | 78.5 | n
O=C1C2CC=C(Cl)CC2C(=O)N1CCC[n+]1cccc2ccccc21 (stereo not given) | n | n | n | n | n
SMILES | TNAP act hi DEA | Arbovirus anti | TNAP inh hiacc | WT yeast gro inh | TNAP inh no acc
FC(F)(F)c1cnc(N2CCC(=NOCc3ccc(Cl)cc3)CC2)c(Cl)c1 | n | n | n | 63.2 | n
COc1ccc(CNC(=O)c2ccc(CS(=O)(=O)Cc3ccccc3F)o2)cc1 | n | n | n | n | n
NC(=O)C1(N2CCCCC2)CCN(c2nc(-c3ccc(Br)cc3)cs2)CC1 | n | n | n | 65 | n
COc1ccccc1N1CCN(C(=O)c2oc3ccc(Br)cc3c2C)CC1 | n | n | n | 79 | n
NC(N)=N/N=C/c1ccccc1 | n | n | n | n | n
CCOc1cc2[nH]c(=S)n(CCC(=O)NCc3ccco3)c(=O)c2cc1OCC | n | n | n | n | n
C=C(C)CN(CC)C(=O)CSc1nc(O)cc(=O)n1C1CCCC1 | n | 30 | n | n | n
COC(=O)Cc1ccc(NC(=S)NCc2ccccc2OC)cc1 | n | n | n | n | n
